# Source: ChEMBL document CHEMBL1125451, “Structure-activity studies of a novel bicyclic oxytocin antagonist” (J Med Chem, 1992)
# Active and inactive are the calls of the source. The calls are words filed in the database; no cut-off is given here. Numbered stars: 1 amine (or outer) side, 2 acyl side, 3 side chain; on linkers, the order of the positions; unused ones are H or OH. Bridge positions count the residues as written; N and C are the ends. Square brackets hold non-standard residues; d marks the D form. Peptide text beside a SMILES is read from it. * marks the point of attachment. X1 = CC(C)(CC(=O)[*:1])S[*:2]; Mpa = O=C(O)CCS; For = O=C*
# Tests used:
# Rattus norvegicus [1] = test: (§1) In vivo oxytocin antagonistic activity […] was determined by galactogogic assay; assay type: functional
# Rattus norvegicus [2] = test: (§2) In vivo pressor activity by vasopressin assay in rats; assay type: functional
# Rattus norvegicus [3] = test: In vivo pressor activity by vasopressin assay in rats; o = inactive up to dose 2*10e-2; assay type: functional, organism-based
# Rattus norvegicus [4] = organism: Rattus norvegicus; test: In vitro oxytocin antagonistic activity against rat uterine strips; o = inactive up to dose 2*10e-2; assay type: functional
# Procedure, shortened: (§3)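 Isolated uterine strips from Wistar rats estrogenized 24-48 h beforehand, tested in Munsick's solution by the Holton method. Cumulative oxytocin dose-response curves were constructed, with antagonist added to the bath 1 min before the oxytocin curve was started. Antagonism expressed as pA2.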
# Rattus norvegicus [5] = test: as §2; assay type: functional, organism-based; conditions: read-out: pA2 (converted)
# Rattus norvegicus [6] = organism: Rattus norvegicus; test: In vitro oxytocin antagonistic activity against rat uterine strips; assay type: functional; conditions: read-out: pA2 (converted); procedure, shortened: as §3
# Oxytocin receptor = target: T1, Oxytocin receptor (Rattus norvegicus, UniProt P70536); test: In vitro Oxytocin receptor antagonistic activity against rat uterine strips; assay type: functional; conditions: read-out: pA2 (converted); procedure, shortened: as §3
# T1 sequence (P70536 whole entry): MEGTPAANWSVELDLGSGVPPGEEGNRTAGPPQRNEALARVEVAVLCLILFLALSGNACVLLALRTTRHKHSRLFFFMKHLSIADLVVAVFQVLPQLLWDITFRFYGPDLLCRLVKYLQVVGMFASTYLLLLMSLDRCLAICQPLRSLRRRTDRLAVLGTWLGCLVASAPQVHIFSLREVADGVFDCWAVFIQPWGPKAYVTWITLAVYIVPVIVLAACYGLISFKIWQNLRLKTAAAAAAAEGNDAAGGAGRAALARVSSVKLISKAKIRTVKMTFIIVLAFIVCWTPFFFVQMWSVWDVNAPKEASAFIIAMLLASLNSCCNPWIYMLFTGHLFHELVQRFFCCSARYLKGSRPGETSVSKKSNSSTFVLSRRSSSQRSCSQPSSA
# Rattus norvegicus [7] = test: as §1; assay type: functional, organism-based; conditions: read-out: pA2 (converted)
# Rattus norvegicus [8] = test: In vivo pressor activity by vasopressin assay in rats(inactive up to dose 2*10e-2); assay type: functional
Structure (SMILES),Activity (Rattus norvegicus [1]) [IU mg-1],Activity (Rattus norvegicus [2]) [IU mg-1],other results
CC[C@H](C)[C@@H]1NC(=O)[C@H](Cc2ccc(O)cc2)NC(=O)CCSSC[C@@H](C(=O)N2CCC[C@H]2C(=O)N[C@@H](CC(C)C)C(=O)NCC(N)=O)NC(=O)[C@H](CC(N)=O)NC(=O)[C@H](CCC(N)=O)NC1=O,541,1.44,–
CC[C@H](C)[C@@H]1NC(=O)[C@H](Cc2ccc(O)cc2)NC(=O)CCSSC[C@@H](C(=O)N2CCC[C@H]2C(=O)N[C@@H](CCCCN)C(=O)NCC(N)=O)NC(=O)[C@H](CC(N)=O)NC(=O)[C@H](CCC(N)=O)NC1=O,272,368,–
CC[C@H](C)[C@@H]1NC(=O)[C@H](Cc2ccc(O)cc2)NC(=O)CC(C)(C)SSC[C@@H](C(=O)N2CCC[C@H]2C(=O)N[C@@H](CCCCNC=O)C(=O)NCC(N)=O)NC(=O)[C@H](CC(N)=O)NC(=O)[C@H](CCC(N)=O)NC1=O (YIQNCPK(For)G-NH2; linker N-5 via X1) [listing 1 of 2 here],1.1,–,–
CC[C@H](C)[C@@H]1NC(=O)[C@H](Cc2ccc(O)cc2)NC(=O)CCSSC[C@@H]2NC(=O)[C@H](CC(N)=O)NC(=O)[C@H](CCC(=O)NCCCC[C@@H](C(=O)NCC(N)=O)NC(=O)[C@@H]3CCCN3C2=O)NC1=O ([Mpa]YIENCPKG-NH2; disulfide 1-6; lactam 4-8) [listing 1 of 2 here],–,0.1,–
CC[C@H](C)[C@@H]1NC(=O)[C@H](Cc2ccc(O)cc2)NC(=O)[C@@H](N)CSSC[C@@H](C(=O)N2CCC[C@H]2C(=O)N[C@@H](CC(C)C)C(=O)NCC(N)=O)NC(=O)[C@H](CC(N)=O)NC(=O)[C@H](CCC(N)=O)NC1=O [OXYTOCIN],450,3.1,–
CC[C@H](C)[C@@H]1NC(=O)[C@H](Cc2ccc(O)cc2)NC(=O)CCSSC[C@@H](C(=O)N2CCC[C@H]2C(=O)N[C@@H](CCCCNC=O)C(=O)NCC(N)=O)NC(=O)[C@H](CC(N)=O)NC(=O)[C@H](CCC(N)=O)NC1=O,517,101.6,–
CC[C@H](C)[C@@H]1NC(=O)[C@H](Cc2ccc(O)cc2)NC(=O)CCSSC[C@@H](C(=O)N2CCC[C@H]2C(=O)N[C@@H](CCCCNC=O)C(=O)NCC(N)=O)NC(=O)[C@H](CC(N)=O)NC(=O)[C@H](CCC(=O)O)NC1=O,8,–,–
CC[C@H](C)[C@@H]1NC(=O)[C@H](Cc2ccc(O)cc2)NC(=O)CC(C)(C)SSC[C@@H](C(=O)N2CCC[C@H]2C(=O)N[C@@H](CCCCN)C(=O)NCC(N)=O)NC(=O)[C@H](CC(N)=O)NC(=O)[C@H](CCC(=O)O)NC1=O (YIENCPKG-NH2; linker N-5 via X1) [listing 1 of 2 here],<0.01,0,–
CC[C@@H](C)[C@@H]1NC(=O)[C@@H](Cc2ccc(O)cc2)NC(=O)CCSSC[C@@H](C(=O)N2CCC[C@@H]2C(=O)N[C@@H](CCCCNC=O)C(=O)NCC(N)=O)NC(=O)[C@H](CC(N)=O)NC(=O)[C@@H](CCC(=O)O)NC1=O,–,–,Activity (Rattus norvegicus [3]): inactive; Activity (Rattus norvegicus [4]): inactive
CC[C@H](C)[C@@H]1NC(=O)[C@H](Cc2ccc(O)cc2)NC(=O)CC(C)(C)SSC[C@@H](C(=O)N2CCC[C@H]2C(=O)N[C@@H](CCCCNC=O)C(=O)NCC(N)=O)NC(=O)[C@H](CC(N)=O)NC(=O)[C@H](CCC(N)=O)NC1=O (YIQNCPK(For)G-NH2; linker N-5 via X1) [listing 2 of 2 here],–,–,Kb (Rattus norvegicus [5]): 631 nM; Kb (Rattus norvegicus [6]): 39.8 nM
CC[C@H](C)[C@@H]1NC(=O)[C@H](Cc2ccc(O)cc2)NC(=O)CC(C)(C)SSC[C@@H](C(=O)N2CCC[C@H]2C(=O)N[C@@H](CCCCNC=O)C(=O)NCC(N)=O)NC(=O)[C@H](CC(N)=O)NC(=O)[C@H](CCC(=O)O)NC1=O (YIENCPK(For)G-NH2; linker N-5 via X1),–,–,Kb (Rattus norvegicus [6]): 7940 nM
CC[C@H](C)[C@@H]1NC(=O)[C@H](Cc2ccc(O)cc2)NC(=O)CC(C)(C)SSC[C@@H](C(=O)N2CCC[C@H]2C(=O)N[C@@H](CCCCN)C(=O)NCC(N)=O)NC(=O)[C@H](CC(N)=O)NC(=O)[C@H](CCC(N)=O)NC1=O (YIQNCPKG-NH2; linker N-5 via X1),–,–,Kb (Oxytocin receptor): 16.6 nM
CC[C@H](C)[C@@H]1NC(=O)[C@H](Cc2ccc(O)cc2)NC(=O)CC(C)(C)SSC[C@@H](C(=O)N2CCC[C@H]2C(=O)N[C@@H](CC(C)C)C(=O)NCC(N)=O)NC(=O)[C@H](CC(N)=O)NC(=O)[C@H](CCC(N)=O)NC1=O (YIQNCPLG-NH2; linker N-5 via X1),–,–,Kb (Rattus norvegicus [5]): 537 nM; Kb (Rattus norvegicus [6]): 115 nM
CC[C@H](C)[C@@H]1NC(=O)[C@H](Cc2ccc(O)cc2)NC(=O)CCSSC[C@@H]2NC(=O)[C@H](CC(N)=O)NC(=O)[C@H](CCC(=O)NCCCC[C@@H](C(=O)NCC(N)=O)NC(=O)[C@@H]3CCCN3C2=O)NC1=O ([Mpa]YIENCPKG-NH2; disulfide 1-6; lactam 4-8) [listing 2 of 2 here],–,–,Kb (Oxytocin receptor): 6.31 nM; Kb (Rattus norvegicus [7]): 1000 nM
CC[C@H](C)[C@@H]1NC(=O)[C@H](Cc2ccc(O)cc2)NC(=O)CCSSC[C@@H](C(=O)N2CCC[C@H]2C(=O)N[C@@H](CCCCN)C(=O)NCC(N)=O)NC(=O)[C@H](CC(N)=O)NC(=O)[C@H](CCC(=O)O)NC1=O,9.1,0.1,–
CC[C@H](C)[C@@H]1NC(=O)[C@H](Cc2ccc(O)cc2)NC(=O)CC(C)(C)SSC[C@@H](C(=O)N2CCC[C@H]2C(=O)N[C@@H](CCCCN)C(=O)NCC(N)=O)NC(=O)[C@H](CC(N)=O)NC(=O)[C@H](CCC(=O)O)NC1=O (YIENCPKG-NH2; linker N-5 via X1) [listing 2 of 2 here],–,–,Kb (Oxytocin receptor): 1580 nM
CC[C@H](C)[C@@H]1NC(=O)[C@H](Cc2ccc(O)cc2)NC(=O)[C@@H](N)C(C)(C)SSC[C@@H](C(=O)N2CCC[C@H]2C(=O)N[C@@H](CC(C)C)C(=O)NCC(N)=O)NC(=O)[C@H](CC(N)=O)NC(=O)[C@H](CCC(N)=O)NC1=O,–,–,Activity (Rattus norvegicus [8]): 0 IU mg-1
